According to ChEMBL document CHEMBL1143565, “Pyrido[2,3-d]pyrimidin-7-ones as specific inhibitors of cyclin-dependent kinase 4” (J Med Chem, 2005):

Key:
[1] = target: Cyclin-dependent kinase 1/cyclin B (Homo sapiens, UniProt P06493); test: Inhibition of [32P]ATP binding to Cyclin dependent kinase 1-cyclin B; type: protein-complex assay
In short: (§1)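 Human recombinant Cdk–cyclin holoenzymes expressed in insect cells via baculovirus. Each reaction held 20 ng enzyme, 1 µg GST-retinoblastoma substrate and inhibitor dilutions in 20 mM Tris pH 7.4, 50 mM NaCl, 1 mM DTT, 10 mM MgCl2. Started with [32P]ATP (0.25 µCi), at 25 µM for Cdk4 or 12 µM for Cdk2/E, Cdk2/A and Cdc2/B. Ran 15 min at 25 °C. Stopped with TCA and precipitated ≥1 h at 4 °C.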

[2] = target: Cyclin-dependent kinase 4/cyclin D (Homo sapiens, UniProt P11802); test: (§2) Inhibition of [32P]ATP binding to Cyclin dependant kinase 4-cyclin D; type: protein-complex assay; in short: as §1
[3] = target: Cyclin-dependent kinase 2/cyclin A (Homo sapiens, UniProt P24941); test: (§3) Inhibition of [32P]ATP binding to Cyclin dependent kinase 2-cyclin A; type: protein-complex assay
In short: (§4)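 Human recombinant Cdk–cyclin holoenzymes expressed in insect cells via baculovirus. Each reaction held 20 ng enzyme, 1 µg GST-retinoblastoma substrate and inhibitor dilutions in 20 mM Tris pH 7.4, 50 mM NaCl, 1 mM DTT, 10 mM MgCl2. Stopped with TCA and precipitated ≥1 h at 4 °C.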

[4] = target: Cyclin-dependent kinase 2/cyclin E (Homo sapiens, UniProt P24941); test: Inhibition of [32P]ATP binding to Cyclin dependent kinase 2-cyclin E; type: protein-complex assay; in short: as §4
[5] = target: Cyclin-dependent kinase 2/cyclin A (Homo sapiens, UniProt P24941+P20248+P78396); test: as §3; type: protein-complex assay; in short: as §4
[6] = target: Cyclin-dependent kinase 4/cyclin D (Homo sapiens, UniProt P11802+P24385+P30281+P30279); test: as §2; type: protein-complex assay; in short: as §1
[7] = target: Mitogen-activated protein kinase 14 (Homo sapiens, UniProt Q16539); test: Inhibition of Stress activated protein kinase 2a
[8] = target: Mitogen-activated protein kinase 11 (Homo sapiens, UniProt Q15759); test: Inhibition of Stress activated protein kinase 2b
[9] = Inhibition of Tyrosine-protein kinase CSK
[10] = target: Ribosomal protein S6 kinase alpha-5 (Homo sapiens, UniProt O75582); test: Inhibition of mitogen and stress-activated protein kinase-1(MSK-1 kinase)
[11] = Inhibition of Protein Kinase A; set-up: species or system Homo sapiens
Protein kinase C (PKC) = test: Inhibition of Protein Kinase C; type: protein assay, Homo sapiens
[12] = target: Serine/threonine-protein kinase AKT (Homo sapiens, UniProt P31751+Q9Y243+P31749); test: Inhibition of Protein kinase B; type: protein assay
[13] = Inhibition of Phosphorylase kinase
[14] = target: Glycogen synthase kinase-3 beta (Homo sapiens, UniProt P49841); test: Inhibition of Glycogen synthase kinase 3 beta
[15] = target: MAP kinase-activated protein kinase 2 (Homo sapiens, UniProt P49137); test: Inhibition of MAP kinase-activated protein kinase 2
[16] = target: Ribosomal protein S6 kinase (P70S6K) (Homo sapiens, UniProt P23443+Q9UBS0); test: Inhibition of Ribosomal protein S6 kinase (p70S6K1); type: protein-complex assay
[17] = Inhibition of Mitogen activated protein kinase kinase 1
[18] = Inhibition of 3-phosphoinisitide-dependent protein kinase-1
[19] = target: Mitogen-activated protein kinase 1 (Homo sapiens, UniProt P28482); test: Inhibition of Mitogen activated protein kinase (MAPK2/erk2)
[20] = target: c-Jun N-terminal kinase, JNK (Homo sapiens, UniProt P45983+P53779+P45984); test: Inhibition of c-Jun N-terminal kinase; type: protein assay
MDA-MB-435 = test: In vitro inhibitory concentration is measured by the incorporation of [14C]thymidine in human breast carcinoma MDA-MB-435 cell line; type: functional, cell-based
[21] = target: Fibroblast growth factor receptor (Homo sapiens, UniProt P22607+P11362+P22455+P21802); test: Inhibition of Fibroblast growth factor receptor; type: protein assay
[22] = target: T1, MAP kinase-activated protein kinase 5 (Homo sapiens, UniProt Q8IW41); test: Inhibition of p38-regulated/activated kinase (PRAK)
T1 sequence (Q8IW41 whole entry): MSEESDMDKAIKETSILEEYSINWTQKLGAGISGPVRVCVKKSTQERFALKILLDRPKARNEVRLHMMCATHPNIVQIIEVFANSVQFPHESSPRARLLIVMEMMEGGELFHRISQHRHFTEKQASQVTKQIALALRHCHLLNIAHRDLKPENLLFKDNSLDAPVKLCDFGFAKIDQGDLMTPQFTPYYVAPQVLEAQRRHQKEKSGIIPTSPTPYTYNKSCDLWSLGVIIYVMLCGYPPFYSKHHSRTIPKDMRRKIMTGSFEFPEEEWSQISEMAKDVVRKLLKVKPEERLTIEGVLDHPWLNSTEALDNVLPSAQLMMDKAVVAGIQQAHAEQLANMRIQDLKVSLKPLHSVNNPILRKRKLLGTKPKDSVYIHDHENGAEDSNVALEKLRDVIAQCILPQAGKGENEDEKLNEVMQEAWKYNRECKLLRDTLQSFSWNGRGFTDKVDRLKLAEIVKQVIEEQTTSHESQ

Chain of Cyclin-dependent kinase 4/cyclin D (Homo sapiens, UniProt P11802+P24385+P30281+P30279) (P11802 whole entry): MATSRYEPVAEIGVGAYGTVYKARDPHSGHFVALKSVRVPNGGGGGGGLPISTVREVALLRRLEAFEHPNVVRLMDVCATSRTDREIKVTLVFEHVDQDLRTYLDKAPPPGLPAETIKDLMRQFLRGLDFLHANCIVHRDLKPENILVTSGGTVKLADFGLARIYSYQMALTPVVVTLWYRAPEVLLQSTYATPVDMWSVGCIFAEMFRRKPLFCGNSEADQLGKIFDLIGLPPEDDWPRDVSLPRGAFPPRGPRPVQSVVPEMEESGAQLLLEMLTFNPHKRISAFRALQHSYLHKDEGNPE
Chain of Cyclin-dependent kinase 4/cyclin D (Homo sapiens, UniProt P11802+P24385+P30281+P30279) (P24385 whole entry): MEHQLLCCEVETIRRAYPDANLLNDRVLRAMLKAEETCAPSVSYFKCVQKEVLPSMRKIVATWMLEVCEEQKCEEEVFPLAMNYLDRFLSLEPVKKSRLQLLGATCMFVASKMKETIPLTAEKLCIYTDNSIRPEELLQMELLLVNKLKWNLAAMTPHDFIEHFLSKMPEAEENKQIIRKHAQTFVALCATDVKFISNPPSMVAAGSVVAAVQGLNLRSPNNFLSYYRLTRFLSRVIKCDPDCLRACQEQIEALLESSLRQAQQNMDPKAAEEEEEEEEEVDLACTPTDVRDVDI
Chain of Cyclin-dependent kinase 4/cyclin D (Homo sapiens, UniProt P11802+P24385+P30281+P30279) (P30281 whole entry): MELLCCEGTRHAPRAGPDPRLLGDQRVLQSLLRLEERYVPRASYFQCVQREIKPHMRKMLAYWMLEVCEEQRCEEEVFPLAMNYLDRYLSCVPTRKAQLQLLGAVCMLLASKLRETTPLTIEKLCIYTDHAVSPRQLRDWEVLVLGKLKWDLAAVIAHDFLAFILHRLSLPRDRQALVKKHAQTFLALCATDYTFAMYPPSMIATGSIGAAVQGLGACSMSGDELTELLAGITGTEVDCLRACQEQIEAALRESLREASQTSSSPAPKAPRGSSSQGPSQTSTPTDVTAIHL
Chain of Cyclin-dependent kinase 4/cyclin D (Homo sapiens, UniProt P11802+P24385+P30281+P30279) (P30279 whole entry): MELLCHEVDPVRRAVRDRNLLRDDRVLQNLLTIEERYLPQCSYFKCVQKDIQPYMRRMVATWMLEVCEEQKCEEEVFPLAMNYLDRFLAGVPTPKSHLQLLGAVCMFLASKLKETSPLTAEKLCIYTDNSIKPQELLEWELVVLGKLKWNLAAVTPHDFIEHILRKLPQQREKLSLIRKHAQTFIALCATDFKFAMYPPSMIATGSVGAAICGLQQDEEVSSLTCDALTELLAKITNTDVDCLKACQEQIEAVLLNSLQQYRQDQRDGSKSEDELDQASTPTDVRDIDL
Chain of Mitogen-activated protein kinase 14 (Q16539 whole entry): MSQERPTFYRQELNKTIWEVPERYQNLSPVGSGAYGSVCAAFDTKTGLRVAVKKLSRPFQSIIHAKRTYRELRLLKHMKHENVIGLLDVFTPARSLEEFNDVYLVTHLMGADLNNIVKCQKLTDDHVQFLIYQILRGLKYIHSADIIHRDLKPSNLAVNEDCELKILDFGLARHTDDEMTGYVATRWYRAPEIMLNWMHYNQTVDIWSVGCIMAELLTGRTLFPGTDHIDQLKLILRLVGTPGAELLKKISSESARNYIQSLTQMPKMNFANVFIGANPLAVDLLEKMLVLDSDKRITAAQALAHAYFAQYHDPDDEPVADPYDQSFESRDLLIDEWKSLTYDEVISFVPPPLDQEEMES
Chain of MAP kinase-activated protein kinase 2 (P49137 whole entry): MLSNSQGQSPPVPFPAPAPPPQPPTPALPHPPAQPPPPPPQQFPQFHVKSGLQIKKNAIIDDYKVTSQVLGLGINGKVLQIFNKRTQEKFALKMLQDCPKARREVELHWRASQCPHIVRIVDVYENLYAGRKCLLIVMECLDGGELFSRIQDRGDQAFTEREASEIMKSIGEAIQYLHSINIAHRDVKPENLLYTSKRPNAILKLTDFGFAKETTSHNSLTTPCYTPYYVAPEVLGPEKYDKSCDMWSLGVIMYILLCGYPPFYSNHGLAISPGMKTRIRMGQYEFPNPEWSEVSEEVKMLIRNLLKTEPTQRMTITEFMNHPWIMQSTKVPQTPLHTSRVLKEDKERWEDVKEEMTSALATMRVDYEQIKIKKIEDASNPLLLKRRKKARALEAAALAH
Chain of Ribosomal protein S6 kinase (P70S6K) (Q9UBS0 whole entry): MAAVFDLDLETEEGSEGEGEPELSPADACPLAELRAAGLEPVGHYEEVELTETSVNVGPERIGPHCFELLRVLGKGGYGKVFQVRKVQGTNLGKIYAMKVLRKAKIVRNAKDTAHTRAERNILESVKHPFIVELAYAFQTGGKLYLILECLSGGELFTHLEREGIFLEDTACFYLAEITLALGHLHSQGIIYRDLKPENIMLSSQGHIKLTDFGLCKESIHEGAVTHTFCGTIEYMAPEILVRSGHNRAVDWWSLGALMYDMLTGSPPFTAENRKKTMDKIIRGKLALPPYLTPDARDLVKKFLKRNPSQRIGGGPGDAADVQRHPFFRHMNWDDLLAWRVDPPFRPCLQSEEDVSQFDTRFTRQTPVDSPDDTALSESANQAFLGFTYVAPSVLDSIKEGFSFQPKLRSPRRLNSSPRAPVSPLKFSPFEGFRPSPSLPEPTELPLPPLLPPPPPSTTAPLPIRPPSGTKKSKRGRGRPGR
Chain of Ribosomal protein S6 kinase (P70S6K) (P23443 whole entry): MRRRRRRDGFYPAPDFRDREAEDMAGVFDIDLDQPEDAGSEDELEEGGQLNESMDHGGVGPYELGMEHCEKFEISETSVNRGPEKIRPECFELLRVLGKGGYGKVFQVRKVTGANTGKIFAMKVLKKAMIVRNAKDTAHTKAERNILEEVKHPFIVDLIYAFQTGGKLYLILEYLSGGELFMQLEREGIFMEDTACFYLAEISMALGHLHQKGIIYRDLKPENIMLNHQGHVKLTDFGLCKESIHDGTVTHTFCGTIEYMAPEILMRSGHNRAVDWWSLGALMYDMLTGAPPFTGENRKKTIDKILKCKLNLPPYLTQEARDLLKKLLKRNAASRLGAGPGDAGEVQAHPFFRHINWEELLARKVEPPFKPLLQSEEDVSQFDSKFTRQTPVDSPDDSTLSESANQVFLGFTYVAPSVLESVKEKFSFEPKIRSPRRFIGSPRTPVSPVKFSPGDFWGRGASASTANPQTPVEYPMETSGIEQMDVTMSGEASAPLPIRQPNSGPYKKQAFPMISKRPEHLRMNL
Chain of Mitogen-activated protein kinase 1 (P28482 whole entry): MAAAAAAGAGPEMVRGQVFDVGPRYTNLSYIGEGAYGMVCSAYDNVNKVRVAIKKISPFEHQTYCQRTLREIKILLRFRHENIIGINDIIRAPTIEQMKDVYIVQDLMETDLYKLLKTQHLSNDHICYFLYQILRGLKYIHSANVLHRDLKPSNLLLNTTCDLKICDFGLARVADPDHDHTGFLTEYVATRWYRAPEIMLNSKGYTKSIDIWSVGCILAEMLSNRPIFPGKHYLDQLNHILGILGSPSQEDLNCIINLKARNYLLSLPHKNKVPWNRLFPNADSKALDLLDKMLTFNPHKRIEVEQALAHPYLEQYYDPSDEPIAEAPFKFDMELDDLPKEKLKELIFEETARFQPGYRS
Chain of Ribosomal protein S6 kinase alpha-5 (O75582 whole entry): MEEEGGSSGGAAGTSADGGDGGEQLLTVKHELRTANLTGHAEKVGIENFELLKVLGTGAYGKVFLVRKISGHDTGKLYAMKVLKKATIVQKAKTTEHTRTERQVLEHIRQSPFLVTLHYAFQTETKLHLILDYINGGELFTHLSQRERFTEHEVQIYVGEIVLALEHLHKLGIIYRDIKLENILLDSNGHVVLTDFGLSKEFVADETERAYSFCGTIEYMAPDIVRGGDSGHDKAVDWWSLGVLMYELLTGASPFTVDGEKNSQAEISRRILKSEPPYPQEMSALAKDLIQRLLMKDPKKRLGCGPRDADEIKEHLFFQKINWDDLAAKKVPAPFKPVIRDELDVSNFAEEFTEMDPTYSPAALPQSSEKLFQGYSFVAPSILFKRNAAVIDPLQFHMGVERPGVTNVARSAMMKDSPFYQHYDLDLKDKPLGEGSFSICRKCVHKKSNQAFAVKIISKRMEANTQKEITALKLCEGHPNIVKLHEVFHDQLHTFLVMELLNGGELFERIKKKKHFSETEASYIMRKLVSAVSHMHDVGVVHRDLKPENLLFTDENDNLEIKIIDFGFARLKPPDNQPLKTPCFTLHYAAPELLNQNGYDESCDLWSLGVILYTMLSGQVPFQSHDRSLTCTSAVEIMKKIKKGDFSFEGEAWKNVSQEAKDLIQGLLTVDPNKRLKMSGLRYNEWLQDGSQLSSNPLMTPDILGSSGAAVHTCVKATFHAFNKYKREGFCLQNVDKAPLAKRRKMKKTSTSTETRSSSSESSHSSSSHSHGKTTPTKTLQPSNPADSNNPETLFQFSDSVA
Chain of Mitogen-activated protein kinase 11 (Q15759 whole entry): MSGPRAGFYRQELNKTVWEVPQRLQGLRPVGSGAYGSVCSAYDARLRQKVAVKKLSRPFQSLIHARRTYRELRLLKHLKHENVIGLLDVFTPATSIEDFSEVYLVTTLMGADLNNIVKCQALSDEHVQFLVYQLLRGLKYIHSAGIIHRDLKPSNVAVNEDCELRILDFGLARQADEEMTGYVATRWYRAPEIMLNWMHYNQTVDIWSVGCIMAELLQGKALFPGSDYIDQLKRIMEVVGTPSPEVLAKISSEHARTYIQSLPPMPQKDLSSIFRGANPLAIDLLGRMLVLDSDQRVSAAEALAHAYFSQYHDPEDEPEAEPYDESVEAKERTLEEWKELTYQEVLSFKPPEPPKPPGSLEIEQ
Chain of Glycogen synthase kinase-3 beta (P49841 whole entry): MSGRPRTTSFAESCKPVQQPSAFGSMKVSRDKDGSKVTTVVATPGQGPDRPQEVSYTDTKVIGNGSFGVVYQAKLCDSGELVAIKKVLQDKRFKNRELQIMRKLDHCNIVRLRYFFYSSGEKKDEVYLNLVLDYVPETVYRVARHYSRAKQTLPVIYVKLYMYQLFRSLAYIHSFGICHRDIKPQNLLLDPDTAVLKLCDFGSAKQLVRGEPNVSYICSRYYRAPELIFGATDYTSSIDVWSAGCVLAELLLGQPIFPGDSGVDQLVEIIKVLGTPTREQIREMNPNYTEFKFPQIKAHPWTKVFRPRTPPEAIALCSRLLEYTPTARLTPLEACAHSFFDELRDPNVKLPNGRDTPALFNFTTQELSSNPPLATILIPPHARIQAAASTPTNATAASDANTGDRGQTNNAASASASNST

SMILES | IC50 [1] [µM] | IC50 [2] [µM] | IC50 [3] [µM] | IC50 [4] [µM] | further results
O=c1ccc2cnc(Nc3ccc(N4CCCCC4)cc3)nc2n1C1CCCC1 | 0.57 | 0.01 | 0.66 | 0.246 | 
Cc1c(Cl)c(=O)n(C2CCCC2)c2nc(Nc3ccc(N4CCNCC4)cc3)ncc12 | > 5 | 0.016 | 1.62 | 1.5 | 
Cc1cc(=O)n(C2CCCC2)c2nc(Nc3ccc(N4CCC(O)C4)cc3)ncc12 (stereo not drawn) | > 5 | 0.26 |  |  | 
Cc1c(Br)c(=O)n(C2CCCC2)c2nc(Nc3ccc(N4CCNCC4)cc3)ncc12 | 2.61 |  |  | 0.95 | IC50 [5]: 0.439 µM
Cc1c(C)c2cnc(Nc3ccc(N4CCNCC4)cc3)nc2n(C2CCCC2)c1=O | > 5 | 0.165 |  | > 5 | 
COC(=O)c1c(C)c2cnc(Nc3ccc(N4CCNCC4)cc3)nc2n(C2CCCC2)c1=O | > 5 | 0.004 | 2.82 | > 5 | 
Cc1cc(=O)n(C2CCCC2)c2nc(Nc3ccc(N4CCNCC4)c(Cl)c3)ncc12 | > 5 | 0.028 | > 5 | > 5 | 
Cc1cc(=O)n(C2CCCC2)c2nc(Nc3ccc(N4CCCNCC4)cc3)ncc12 | > 5 | 0.052 | > 5 | > 5 | 
CN1CCN(c2ccc(Nc3ncc4ccc(=O)n(C5CCCC5)c4n3)cc2)CC1 |  | 0.007 | 0.014 | 0.039 | 
O=c1ccc2cnc(Nc3ccc(N4CCC(CCCO)CC4)cc3)nc2n1C1CCCC1 | > 5 |  |  | 4.55 | 
Cc1cc(=O)n(C2CCCC2)c2nc(Nc3ccc(N4CCN(C=O)CC4)cc3)ncc12 | > 5 | 0.161 | > 5 | > 5 | 
Cc1cc(=O)n(CCC(C)C)c2nc(Nc3ccc(N4CCNCC4)cc3)ncc12 | > 5 | 1.07 | > 5 | > 5 | 
CCc1cc(=O)n(C2CCCC2)c2nc(Nc3ccc(N4CCNCC4)cc3)ncc12 | > 5 | 0.655 | > 5 | > 5 | 
CCc1c(C)c2cnc(Nc3ccc(N4CCNCC4)cc3)nc2n(C2CCCC2)c1=O | 4.12 | 0.025 | 1.54 | 1.65 | 
Cc1c(F)c(=O)n(C2CCCC2)c2nc(Nc3ccc(N4CCNCC4)cc3)ncc12 | > 5 | 0.03 | > 5 | > 5 | 
Cc1cc(=O)n(C2CCCC2)c2nc(Nc3ccc(N4CCN(C)CC4)cc3)ncc12 | > 5 | 0.018 | > 5 | > 5 | 
Cc1c(I)c(=O)n(C2CCCC2)c2nc(Nc3ccc(N4CCNCC4)cc3)ncc12 | 1.87 | 0.005 | 0.443 | 0.365 | 

SMILES | IC50 [1] [µM] | IC50 [2] [µM] | IC50 [3] [µM] | IC50 [4] [µM] | further results
Cc1cc(=O)n(C2CCCC2)c2nc(Nc3ccc(N4C[C@@H](C)N[C@@H](C)C4)cc3)ncc12 | > 5 | 0.24 |  | > 5 | 
Cc1cc(=O)n(C2CCCC2)c2nc(Nc3ccc(N4CCN(C(=O)OC(C)(C)C)CC4)cc3)ncc12 |  | 0.425 | > 5 | > 5 | 
Cc1cc(=O)n(C2CCCC2)c2nc(Nc3ccc(N4CCCCC4)cc3)ncc12 |  | 0.18 | > 5 |  | 
Cc1cc(=O)n(C2CCCC2)c2nc(Nc3ccc(N4CCNC(C)(C)C4)cc3)ncc12 | > 5 | 0.065 | > 5 | > 5 | 
Cc1cc(=O)n(C2CCCC2)c2nc(Nc3ccc(N4CCOCC4)cc3)ncc12 | 1.12 | 0.116 | > 5 | > 5 | 
CCOC(=O)c1c(C)c2cnc(Nc3ccc(N4CCNCC4)cc3)nc2n(C2CCCC2)c1=O | > 5 |  | > 5 | > 5 | IC50 [6]: 0.006 µM
O=c1ccc2cnc(Nc3ccc(N4CCNCC4)cc3)nc2n1C1CCCC1 |  |  |  | 0.08 | 
CC(=O)N1CCN(c2ccc(Nc3ncc4c(C)cc(=O)n(C5CCCC5)c4n3)cc2)CC1 | > 5 | 0.103 | > 5 | > 5 | 
Cc1cc(=O)n(C2CCCC2)c2nc(Nc3ccc(N4CCN(CCO)CC4)cc3)ncc12 | > 5 | 0.035 | > 5 | > 5 | 
Cc1cc(=O)n(C2CCCC2)c2nc(Nc3ccc(N4CCNCC4)cc3)ncc12 | > 5 | 0.014 |  |  | 
O=c1ccc2cnc(Nc3ccc(N4CCOCC4)cc3)nc2n1C1CCCC1 | 0.275 | 0.01 | 0.028 | 0.085 | 
Cc1cc(=O)n(C(C)C)c2nc(Nc3ccc(N4CCNCC4)cc3)ncc12 | > 5 | 0.265 | > 5 | > 5 | 
Cc1cc(=O)n(C2CCCC2)c2nc(Nc3ccc(N4CCC(N)C4)cc3)ncc12 (stereo not drawn) | > 5 | 0.064 |  |  | 
O=c1cc(C(F)(F)F)c2cnc(Nc3ccc(N4CCNCC4)cc3)nc2n1C1CCCC1 | > 5 | 2.65 | > 5 | > 5 | 
Cc1c(C(=O)O)c(=O)n(C2CCCC2)c2nc(Nc3ccc(N4CCNCC4)cc3)ncc12 | > 5 | 0.032 | > 5 | > 5 | 
Cc1cc(=O)n(C2CCCC2)c2nc(Nc3ccc(N4CCC(CCCO)CC4)cc3)ncc12 | > 5 | 0.114 | > 5 | > 5 | 
CC(=O)c1c(C)c2cnc(Nc3ccc(N4CCNCC4)cc3)nc2n(C2CCCC2)c1=O |  |  |  |  | IC50 [7]: > 10 µM; IC50 [8]: > 10 µM; IC50 [9]: > 10 µM; IC50 [10]: > 10 µM; IC50 [11]: > 10 µM; IC50 (Protein kinase C (PKC)): > 10 µM; IC50 [12]: > 10 µM; IC50 [13]: > 10 µM; IC50 [14]: > 10 µM; IC50 [15]: > 10 µM; IC50 [16]: > 10 µM; IC50 [17]: > 10 µM; IC50 [6]: 0.002 µM; IC50 [18]: > 10 µM; IC50 [19]: > 10 µM; IC50 [20]: > 10 µM; IC50 (MDA-MB-435): 0.032 µM; IC50 [21]: 1.86 µM; IC50 [22]: > 10 µM
